Reference: ChEMBL document CHEMBL1127085, “Derivatives of 2-(dipropylamino)tetralin: effect of the C8-substituent on the interaction with 5-HT1A receptors” (J Med Chem, 1993)
Values joined by “and” are separate entries in the source; they are usually repeats but may differ in a detail not shown here. Equal values may be shown once.

Experiments:
Rattus norvegicus [1] = assay: Induction of clear-cut 5-HT motor syndrome in normal rats at the dose of 32 umol/kg; assay type: functional
Rattus norvegicus [2] = assay: Change in body temperature of rats upon administration after 30 minutes (p<0.01); assay type: functional
Procedure, shortened: (§1)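 Colonic temperature taken with an electrical thermometer probe 3.5 cm deep, before and 30 min after sc injection in saline. Change reported in °C as mean ± SEM; animal numbers as in the cage-leaving test. ANOVA with Tukey test.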

Rattus norvegicus [3] = species: Rattus norvegicus; assay: Dopamine (DA) turnover in rat corpus striatum (p<0.01); assay type: functional
Procedure, shortened: (§2)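 Rats given compound sc in 0.9% NaCl (screening dose typically 32 µmol/kg); decapitated about 30 min after dosing. Hippocampus and corpus striatum dissected and frozen. Perchloric acid homogenates analysed by HPLC with electrochemical detection. Turnover taken as 5-HIAA/5-HT or DOPAC/DA, expressed as percent of saline control. Means ± SEM; n = 5-7 controls, 4-6 treated. ANOVA with Tukey test.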

[4] = molecular target: T1, 5-hydroxytryptamine receptor 1A (Rattus norvegicus) (UniProt P19327); assay: Induction of clear-cut 5-HT motor syndrome in reserpine (5 mg/kg, sc) pretreated rats at the dose of 32 micro mol/kg; assay type: functional, organism-based
T1 sequence (whole entry): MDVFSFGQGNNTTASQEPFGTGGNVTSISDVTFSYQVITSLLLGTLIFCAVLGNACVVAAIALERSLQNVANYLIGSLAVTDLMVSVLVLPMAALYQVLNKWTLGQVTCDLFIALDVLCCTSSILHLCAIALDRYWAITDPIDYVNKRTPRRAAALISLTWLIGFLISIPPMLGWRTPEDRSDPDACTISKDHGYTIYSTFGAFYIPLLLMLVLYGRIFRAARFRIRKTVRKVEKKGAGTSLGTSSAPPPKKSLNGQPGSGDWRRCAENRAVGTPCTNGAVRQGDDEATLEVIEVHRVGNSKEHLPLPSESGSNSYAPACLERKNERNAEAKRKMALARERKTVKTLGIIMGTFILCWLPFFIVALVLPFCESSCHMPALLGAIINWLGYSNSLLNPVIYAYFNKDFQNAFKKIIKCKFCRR

Rattus norvegicus [5] = species: Rattus norvegicus; assay: 5-HT (serotonin) turnover in rat hippocampus (0.05); assay type: functional; procedure, shortened: as §2
[6] = molecular target: T2, 5-hydroxytryptamine receptor 1A (Rattus norvegicus, UniProt P19327); assay: Binding affinity of 5-hydroxytryptamine 1A receptor using [3H]-8-OH-DPAT as radioligand.
T2 sequence (P19327 whole entry): T1 sequence (whole entry)
Procedure, shortened: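 Membranes from cortex and hippocampus of male Sprague-Dawley rats, pooled from at least six rats, preincubated with 10 µM pargyline. Assay used 2 nM [3H]-8-OH-DPAT, test compound at 1-300 nM and 5 mg/mL tissue in 50 mM Tris-HCl with 4.0 mM CaCl2 and 5.7 mM ascorbate, pH 7.5. Incubated 10 min at 37 °C, filtered on GF/B, scintillation counted.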

[7] = molecular target: T1, 5-hydroxytryptamine receptor 1A (Rattus norvegicus); assay: Number of rats displaying the 5-HT syndrome or leaving the cage out of the number of rats tested; assay type: functional
[8] = molecular target: T3, Dopamine receptor (Rattus norvegicus) (UniProt P25115+P19020+P30729+P18901+P61169); assay: Effect of accumulation of DOPA in rat striatum at the dose of 32 umol/kg; assay type: functional, tissue-based
Procedure, shortened: (§3)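 Test compound given sc in 0.9% NaCl. NSD 1015 (287 µmol/kg sc) given 30 min later to inhibit aromatic L-amino acid decarboxylase; rats decapitated after a further 30 min. Hippocampus and striatum stored at -40 °C for up to 1 week. Perchloric acid homogenates with α-methyl-5-hydroxytryptophan internal standard; 5-HTP and DOPA measured by HPLC-EC. Percent of control, means ± SEM; ANOVA with Tukey test.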

[9] = molecular target: T1, 5-hydroxytryptamine receptor 1A (Rattus norvegicus); assay: Effect of 5-HT accumulation in rat hippocampus at the dose of 32 umol/kg (p<0.01); assay type: functional, tissue-based; procedure, shortened: as §3
Rattus norvegicus [10] = species: Rattus norvegicus; assay: 5-HT (serotonin) turnover in rat hippocampus (p<.005); assay type: functional; procedure, shortened: as §2
[11] = molecular target: T3, Dopamine receptor (Rattus norvegicus); assay: Dopamine (DA) turnover in rat corpus striatum; assay type: functional, tissue-based; procedure, shortened: as §2
[12] = molecular target: T1, 5-hydroxytryptamine receptor 1A (Rattus norvegicus); assay: Induction of clear-cut 5-HT motor syndrome in normal rats at the dose of 32 micro mol/kg; assay type: functional
Rattus norvegicus [13] = assay: Effect of DOPA accumulation in rat striatum at the dose of 0.32 umol/kg (p<0.01); assay type: functional; procedure, shortened: as §3
Rattus norvegicus [14] = assay: Induction of clear-cut 5-HT motor syndrome in reserpine (5 mg/kg, sc) pretreated rats at the dose of 1.0 micro mol/kg; assay type: functional
[15] = molecular target: T1, 5-hydroxytryptamine receptor 1A (Rattus norvegicus); assay: 5-HT (serotonin) turnover in rat hippocampus (p<0.01); assay type: functional, tissue-based
Procedure, shortened: (§4)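 Rats dosed sc (screening dose typically 32 µmol/kg, in 0.9% NaCl, 2 mL/kg); decapitated 5-10 min after the 30-min rating, […]. Hippocampus dissected and frozen. 5-HIAA/5-HT ratio measured by HPLC with electrochemical detection (+0.85 V) after perchloric acid homogenisation. Reported as percent of saline control, mean ± SEM, n = 4-6 per group; ANOVA with Tukey test.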

Rattus norvegicus [16] = assay: Effect of 5-HT accumulation in rat hippocampus at the dose of 0.32 umol/kg (p<0.01); assay type: functional; procedure, shortened: as §3
Rattus norvegicus [17] = assay: Effect of accumulation of DOPA in rat striatum at the dose of 0.32 umol/kg; assay type: functional
Procedure, shortened: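 Compound given sc in saline, then NSD 1015 (287 µmol/kg sc) to block aromatic L-amino acid decarboxylase 30 min later. Rats decapitated after another 30 min. Striatum stored at -40 °C for up to 1 week. DOPA quantified by HPLC-EC with α-methyl-5-hydroxytryptophan as internal standard. Reported as percent of control, mean ± SEM (n = 5-6 treated, 15 control); ANOVA with Tukey test.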

Rattus norvegicus [18] = assay: Effect of DOPA accumulation in rat striatum at the dose of 1.0 umol/kg (p<0.01); assay type: functional; procedure, shortened: as §3
Rattus norvegicus [19] = assay: Induction of clear-cut 5-HT motor syndrome in normal rats at the dose of 1.0 micro mol/kg
Rattus norvegicus [20] = assay: Effect of 5-HT accumulation in rat hippocampus at the dose of 1.0 umol/kg (p<0.01); assay type: functional; procedure, shortened: as §3
Rattus norvegicus [21] = assay: Effect of accumulation of DOPA in rat striatum at the dose of 1.0 umol/kg; assay type: functional; procedure, shortened: as §3
[22] = molecular target: T1, 5-hydroxytryptamine receptor 1A (Rattus norvegicus); assay: 5-HT (serotonin) turnover in rat hippocampus; assay type: functional, tissue-based; procedure, shortened: as §2
Rattus norvegicus [23] = assay: Change in body temperature of rats upon administration after 30 minutes; assay type: functional; procedure, shortened: as §1
[24] = molecular target: T1, 5-hydroxytryptamine receptor 1A (Rattus norvegicus); assay: Antagonistic effect on 5-HT syndrome or behavior of rat induced by (R)-1 at the dose of 32 and 1.0 umol/kg of compound (R)-1; assay type: functional
Procedure, shortened: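 Compound (32 µmol/kg sc) or saline injected 10 min before (R)-8-OH-DPAT (1.0 µmol/kg sc). Flat body posture, forepaw treading and hindlimb abduction scored during 30 min of observation. Results as number of rats showing the behaviour out of number tested; Fisher's exact probability test.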

Rattus norvegicus [25] = assay: Induction of clear-cut 5-HT motor syndrome in normal rats at the dose of 32 uM/Kg; assay type: functional
Rattus norvegicus [26] = assay: Effect of 5-HT accumulation in rat hippocampus at the dose of 32 umol/kg; assay type: functional; procedure, shortened: as §3
Rattus norvegicus [27] = assay: Antagonistic effect on body temperature of rat induced by (R)-1 at the dose of 32 and 1.0 umol/kg of compound (R)-1; assay type: functional
Procedure, shortened: (§5)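 Compound (32 µmol/kg sc) or saline injected 10 min before (R)-8-OH-DPAT (1.0 µmol/kg sc). Colonic temperature taken before injection and 30 min later; result is the change from the preinjection value. One-way ANOVA with Tukey HSD test.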

Rattus norvegicus [28] = assay: Antagonistic effect on body temperature of rat induced by (R)-1 at the dose of 32 and 1 umol/kg of compound (R)-1; assay type: functional; procedure, shortened: as §5
[29] = molecular target: T1, 5-hydroxytryptamine receptor 1A (Rattus norvegicus); assay: 5-HT (serotonin) turnover in rat hippocampus (p<0.05); assay type: functional, tissue-based; procedure, shortened: as §4
Rattus norvegicus [30] = assay: Ability to produce 5-HT motor syndrome in normal rats at the dose of 3.2 micro mol/kg; assay type: functional
Rattus norvegicus [31] = species: Rattus norvegicus; assay: Ability to inhibit cage leaving response; assay type: functional
Procedure, shortened: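 Normal rats given compound sc in saline, housed two per cage. Cage grid covers removed 12 min after injection; rats leaving the cage during the following 12 min were counted and reported as number leaving out of number tested.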

Rattus norvegicus [32] = assay: Ability produce 5-HT motor syndrome in reserpine (5 mg/kg, sc) pretreated rats at the dose of 3.2 micro mol/kg; assay type: functional

CCCN(CCC)C1CCc2ccccc2C1 (racemic)
Behavioral effect (Rattus norvegicus [1]): 4 | Temperature (Rattus norvegicus [2]): -2 | Turnover (Rattus norvegicus [3]): 46 | Behavioral effect [4]: 4 | Turnover (Rattus norvegicus [5]): 60 | Ki [6]: 37 nM | No. of rats [7]: 4

CCCN(CCC)[C@@H]1CCc2cccc(C)c2C1
Accumulation [8]: 86 | Temperature (Rattus norvegicus [2]): -2.1 | Accumulation [9]: 54 | Turnover (Rattus norvegicus [10]): 69 | Behavioral effect [4]: 0 | Turnover [11]: 88 | Behavioral effect [12]: 4 | No. of rats [7]: 0

CCCN(CCC)[C@@H]1CCc2cccc(O)c2C1
Temperature (Rattus norvegicus [2]): -2.6 | Accumulation (Rattus norvegicus [13]): 106 | Behavioral effect (Rattus norvegicus [14]): 15 | Turnover [15]: 66 | Turnover [11]: 96 | Accumulation (Rattus norvegicus [16]): 44 | Accumulation (Rattus norvegicus [17]): 106 | Accumulation (Rattus norvegicus [18]): 98 | Behavioral effect (Rattus norvegicus [19]): 42 | Accumulation (Rattus norvegicus [20]): 45 | Accumulation (Rattus norvegicus [21]): 98 | No. of rats [7]: 42

CCCN(CCC)[C@H]1CCc2cccc(C(=O)c3ccccc3)c2C1
Accumulation [8]: 83 | Turnover [22]: 112 | Turnover [11]: 88 | Temperature (Rattus norvegicus [23]): 0.13 | Effect [24]: 4 | Behavioral effect (Rattus norvegicus [25]): 0 | Accumulation (Rattus norvegicus [26]): 95 | Ki [6]: 16 nM | No. of rats [7]: 2 | Temperature (Rattus norvegicus [27]): -3.03

CCCN(CCC)[C@@H]1CCc2cccc(OS(=O)(=O)C(F)(F)F)c2C1
Behavioral effect (Rattus norvegicus [1]): 0 | Temperature (Rattus norvegicus [28]): -4.18 | Turnover [22]: 106 | Turnover [11]: 93 | Temperature (Rattus norvegicus [23]): 0.5 | Effect [24]: 4 | No. of rats [7]: 4

CCCN(CCC)[C@@H]1CCc2cccc(CO)c2C1
Accumulation [8]: 125 | Accumulation [9]: 47 | Behavioral effect [4]: 4 | Turnover [11]: 93 and 88 | Turnover [29]: 74 and 85 | Effect (Rattus norvegicus [30]): 4 | Behavioral effect [12]: 4 | Ki [6]: 23 nM | Cage leaving (Rattus norvegicus [31]): 4 | No. of rats [7]: 0

CCCN(CCC)C1CCc2cccc(CO)c2C1 (racemic)
Behavioral effect (Rattus norvegicus [32]): 3 | Ki [6]: 25 nM
